Results pooled from the literature.
Read-out: cell growth or viability

`CN(C)C(=O)c1sc2nc(-c3ccccc3)ccc2c1N` has an IC50 of over 100 µM (HepG2; 72 h).
The IC50 of `Cc1cccc(F)c1NC(=N)CC(O)c1cc2c(F)cc(F)cc2c2cc(C(F)(F)F)ccc12` (stereo not drawn) is reported as 22.8 µM (HepG2; neutral red; 24 h).
For `N.N.[Cl][Pt][Cl]`, the inhibition was 100% (Ramos; ATP luminescence; 10 µM; 72 h).
`O=C(Nc1ccc(Cl)cc1)Nc1cccc(-c2cn(Cc3ccc(Br)cc3)nn2)c1` gave a viability of 60.5% (Huh-7; CCK-8; 50 µM; 48 h).
The IC50 of `COc1ccc(-c2cc(C(F)(F)F)c3c(N)c(C(=O)NC4CC4)sc3n2)cc1` is reported as over 100 µM (HepG2; 72 h).
`N=C(CC(O)c1cc2c(F)cc(F)cc2c2cc(C(F)(F)F)ccc12)Nc1ccc(N2CCC(F)(F)CC2)cc1` (stereo not drawn) has an IC50 of 53.8 µM (HepG2; neutral red; 24 h).
With `Nc1c(C(=O)NCc2ccc(F)cc2)sc2nc(-c3ccccc3)ccc12` the IC50 was over 100 µM (HepG2; 72 h).
The IC50 of `N=C(CC(O)c1cc2c(F)cc(F)cc2c2cc(C(F)(F)F)ccc12)Nc1cc(F)c(F)c(F)c1` (stereo not drawn) is reported as 18.3 µM (HepG2; neutral red; 24 h).
For `O=C1[O][Pt]2([NH][C@@H]3CCCC[C@H]3[NH]2)[O]C1=O`, the IC50 was 32.2 µM (THLE3; imaging; 72 h).
